The species entered for test [1] is Bos taurus. Briefly: Relative potency of compound to that of theophylline against phosphodiesterase from bovine heart. An outline of the steps: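 Klee-method assay of commercial bovine heart phosphodiesterase with 1 μM cyclic-AMP; some inhibitors were dissolved in 95% ethanol (2.5% final). I50 came from V0/V versus concentration plots (V0/V = 2), using five concentrations and at least three repeats. Each value is expressed relative to the I50 of a theophylline control (= 1.0) run with or without ethanol to match.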

Test [2] can be described thus: Inhibitory activity against phosphodiesterase using 1 uM cyclic-AMP as substrate in bovine heart. The arrangement: species or system Bos taurus. The note with it: read-out: I50. An outline of the steps: (§1)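 Commercial bovine heart phosphodiesterase assayed by the Klee method with 1 μM cyclic-AMP substrate. Poorly soluble inhibitors were predissolved in 95% ethanol, giving 2.5% ethanol final. I50 was taken from a plot of V0/V against inhibitor concentration as the concentration where V0/V = 2. Five concentrations spanning 25–75% inhibition were used, and each I50 was repeated at least three times; ± standard error.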

The nature of test [3]: Inhibition of bovine heart phosphodiesterase using 1 uM cyclic-AMP with ethanol. The arrangement: species or system Bos taurus. The settings on record: read-out: I50. An outline of the steps: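 Commercial bovine heart PDE, assayed by the Klee method with 1 μM cyclic-AMP substrate. Inhibitors were dissolved in 95% ethanol and diluted with buffer to 2.5% ethanol final. V0/V was plotted against inhibitor concentration, and I50 was taken where V0/V = 2. Five inhibitor concentrations spanning 25-75% inhibition were used, each I50 was run at least three times, and values are expressed relative to an ethanol-containing theophylline control (= 1.0) ± standard error.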

For test [4], the species on record is Bos taurus. Nature of the test: Inhibition of bovine heart phosphodiesterase at 2000 uM using 1 uM cyclic-AMP. An outline of the steps: (§2)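 Percent inhibition of commercial bovine heart phosphodiesterase at the single stated inhibitor concentration, measured by the Klee method with 1 μM cyclic-AMP substrate. Some compounds were dissolved in 95% ethanol, giving 2.5% final ethanol, before dilution with buffer.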

The species named for test [5] is Bos taurus. Nature of the test: Inhibition of bovine heart phosphodiesterase at 1500 uM using 1 uM cyclic-AMP. The method, boiled down: as §2
The species entered for test [6] is Bos taurus. Briefly: Inhibition of bovine heart phosphodiesterase at 1000 uM using 1 uM cyclic-AMP. An outline of the steps: as §2
Test [7] is filed under the species Bos taurus. Nature of the test: Inhibition of bovine heart phosphodiesterase using 1 uM cyclic-AMP. The method, boiled down: as §1
Test [8] is filed under the species Bos taurus. Nature of the test: Inhibition of bovine heart phosphodiesterase at 3000 uM using 1 uM cyclic-AMP. An outline of the steps: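 Commercial bovine heart cyclic-AMP phosphodiesterase assayed by the Klee method with 1 μM cyclic-AMP substrate. Poorly soluble compounds were dissolved in 95% ethanol (2.5% final) before dilution with buffer. Activity is read as percent inhibition at a single inhibitor concentration.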

Test [9] is described as follows: Inhibition of bovine heart phosphodiesterase using 1 uM cyclic-AMP (Insoluble). The arrangement: species or system Bos taurus. An outline of the steps: as §1

Experimental findings from ChEMBL document CHEMBL1121738, “Mesoionic purinone analogues as inhibitors of cyclic-AMP phosphodiesterase: a comparison of several ring systems” (J Med Chem, 1981) are described below.

In [1], `CCC1C(=O)N2C=Cc3ccccc3C2=[N+](CC)C1=O` (centres undefined) had a Relative potency of 3.2. Further, in test [2], the IC50 amounted to 127 µM.

In test [1], `CCC1C(=O)N2C=CSC2=[N+](Cc2cccc(Cl)c2)C1=O` (centres undefined) gave a Relative potency of 2. For the same molecule, in test [2], the IC50 stood at 208 µM.

With `CC[N+]1=C2SC=CN2C(=O)C(Cc2ccccc2)C1=O` (centres undefined), the Relative potency in test [1] was 2.5. For the same molecule, in test [2], the IC50 turned out to be 168 µM.

Take `CCC1C(=O)N2C=CSC2=[N+](Cc2ccc3c(c2)OCO3)C1=O` (centres undefined): the Relative potency in [1] stood at 1.6. Moreover, the IC50 in [2] was found to be 261 µM.

In turn, `O=C1CC(=O)[n+]2ccsc2N1Cc1cccc(Cl)c1` had a Relative potency in test [1] of 1.3. Besides, in test [2], the IC50 turned out to be 308 µM.

Consider `Cn1c(=O)c2nc[nH]c2n(C)c1=O` [THEOPHYLLINE], for which the IC50 is 412 µM in test [3] and 286 µM in test [2].

The molecule `CC[N+]1=C2SC=NN2C(=O)CC1=O` registered a Relative potency in [1] of 0.5. For the same molecule, in test [2], the IC50 was 774 µM.

Regarding `CC[N+]1=C2SC=CN2C(=O)CC1=O`, the Relative potency in test [1] came to 0.3. In [2], the IC50 came to 988 µM.

Regarding `CN1C=NN2C(=O)CC(=O)[N+](C)=C12`, in test [4], the inhibition is less than 30%.

As to `CCC1C(=O)N2CCSC2=[N+](CC(C)C)C1=O` (centres undefined), the inhibition in test [5] stood at 39%.

`CCC1C(=O)N2C=CSC2=[N+](Cc2ccc(-c3ccccc3)cc2)C1=O` (centres undefined) registered a Relative potency in [1] of 31.7. Further, in test [2], the IC50 was found to be 13 µM.

Molecule `CCC1C(=O)N2C=CSC2=[N+](c2ccccc2)C1=O` (centres undefined) showed an inhibition in test [6] of less than 40%.

`CC1C(=O)N2C=CSC2=[N+](c2ccccc2)C1=O` (centres undefined) gave an inhibition in test [6] of less than 40%.

Regarding `CCC1C(=O)N(C)C2SC=CN2C1=O` (centres undefined), the inhibition in [6] was less than 40%.

Take `CCCC1C(=O)N2N=CN(C)C2=[N+](C)C1=O` (centres undefined): the Relative potency in test [1] came out at 0.2. Further, the IC50 in test [2] was 1710 µM.

In test [1], `O=C1CC(=O)[N+](CC2CC2)=C2SC=CN12` showed a Relative potency of 0.6. Further, in [2], the IC50 came to 495 µM.

`CCC1C(=O)N(CC)c2scc[n+]2C1=O` (centres undefined) showed a Relative potency in [1] of 0.3. The IC50 in [2] was found to be 858 µM.

Turning to `CCC1C(=O)N2C=CC=NC2=[N+](C)C1=O` (centres undefined), in test [1], the Relative potency was 0.2. The IC50 in test [2] was determined as 1670 µM.

Molecule `CCC1C(=O)N2C=CSC2=[N+](Cc2ccc(Cl)cc2)C1=O` (centres undefined) yielded a Relative potency in [1] of 2.2. Besides, in test [2], the IC50 stood at 191 µM.

Consider `C[N+]1=C2SC=NN2C(=O)CC1=O`, for which the Relative potency in test [1] was 0.4. Moreover, in test [2], the IC50 is 1100 µM.

Consider `CCC1C(=O)N2N=CSC2=[N+](CC)C1=O` (centres undefined), for which the Relative potency in test [1] worked out at 0.7. Moreover, the IC50 in test [2] came out at 555 µM.

For `CC[N+]1=C2SC=NN2C(=O)C(C)C1=O` (centres undefined), the Relative potency in test [1] came to 0.4. Also, in [2], the IC50 was found to be 1160 µM.

On to `CCC1C(=O)N2C=CC=CC2=[N+](CC2CCCCC2)C1=O` (centres undefined), for which, in [1], the Relative potency turned out to be 2. Also, the IC50 in test [2] turned out to be 210 µM.

Turning to `CCC1C(=O)N=C2N=CC=CN2C1=O` (centres undefined), in test [4], the inhibition is 22%.

`CCC1C(=O)N2C=CSC2=[N+](Cc2ccccc2Cl)C1=O` (centres undefined) yielded a Relative potency in test [1] of 1.4. In test [2], the IC50 was 305 µM.

For `C[N+]1=C2SC=CN2C(=O)CC1=O`, the inhibition in test [6] is less than 40%.

As to `CC[N+]1=C2SC=CN2C(=O)C(C)C1=O` (centres undefined), in test [1], the Relative potency amounted to 0.3. For the same molecule, the IC50 in test [2] came out at 951 µM.

In test [1], `CCC1C(=O)N2C=CSC2=[N+](CC(C)C)C1=O` (centres undefined) gave a Relative potency of 0.6. Also, in test [2], the IC50 stood at 498 µM.

In test [1], `CCC1C(=O)N2CCSC2=[N+](CC2CC2)C1=O` (centres undefined) registered a Relative potency of 0.2. Further, the IC50 in test [2] is 1390 µM.

As for `CC1C(=O)N2CCSC2=[N+](CC2CC2)C1=O` (centres undefined), the Relative potency in test [1] came out at 0.2. The IC50 in test [2] was 1260 µM.

As for `CC1C(=O)N2C=CSC2=[N+](CC2CC2)C1=O` (centres undefined), the Relative potency in test [1] is 0.9. For the same molecule, the IC50 in test [2] stood at 319 µM.

As for `CCC1C(=O)N2CCSC2=[N+](CC)C1=O` (centres undefined), the inhibition in test [7] came to 38%.

In the case of `CCC1C(=O)N2C=CN(C)C2=[N+](CC)C1=O` (centres undefined), the inhibition in test [8] was less than 30%.

Take `O=C1CC(=O)[N+](c2ccccc2)=C2SC=CN12`: in test [6], the inhibition was less than 40%.

Regarding `CCC1C(=O)N=C2SC=NN2C1=O` (centres undefined), the I50 result in test [9] was “Insoluble”.

Molecule `COc1ccc(C[N+]2=C3SC=CN3C(=O)C(C)C2=O)cc1` (centres undefined) returned a Relative potency in test [1] of 0.7. In addition, the IC50 in [2] amounted to 532 µM.

Regarding `CC[N+]1=C2SC=NN2C(=O)C(Cc2ccccc2)C1=O` (centres undefined), the Relative potency in [1] is 7.9. For the same molecule, the IC50 in [2] was 52 µM.

Regarding `CC[N+]1=C2N(C)C=CN2C(=O)C(C)C1=O` (centres undefined), the inhibition in [8] is less than 30%.

`CC1C(=O)N2N=CSC2=[N+](Cc2ccccc2)C1=O` (centres undefined): the Relative potency in test [1] is 2.2. Further, in [2], the IC50 is 191 µM.

The molecule `CCC1C(=O)N2C=CSC2=[N+](Cc2ccccc2)C1=O` (centres undefined) registered a Relative potency in [1] of 0.9. The IC50 in [2] stood at 430 µM.

`CC1C(=O)N2N=CN(C)C2=[N+](C)C1=O` (centres undefined) had an inhibition in test [4] of less than 30%.

The molecule `CC1C(=O)N(C)C2SC=CN2C1=O` (centres undefined) gave an inhibition in [6] of less than 40%.

In turn, `CCC1C(=O)N2C=CSC2=[N+](CC2CC2)C1=O` (centres undefined) returned a Relative potency in test [1] of 0.7. Further, the IC50 in test [2] came out at 396 µM.

Regarding `Cn1c(=O)c2[nH]cnc2n(C)c1=O`, in test [1], the Relative potency worked out at 1.

Molecule `CCC1C(=O)N2C=CSC2=[N+](Cc2cc(OC)cc(OC)c2)C1=O` (centres undefined) showed a Relative potency in [1] of 1.3. The IC50 in test [2] was 323 µM.

In test [4], `CCC1C(=O)N2N=CN(C)C2=[N+](C)C1=O` (centres undefined) yielded an inhibition of less than 30%.

For `CCC1C(=O)N=C2SC=CN2C1=O` (centres undefined), the I50 result in test [9] is “Insoluble”.

With `O=C1CC(=O)[N+](CC2CC2)=C2SCCN12`, the Relative potency in [1] came to 0.1. The IC50 in test [2] stood at 2050 µM.
